Assay results of several laboratories.
Compare with care: the assays were run in different laboratories.
PDE3A: cGMP-inhibited 3',5'-cyclic phosphodiesterase 3A (PDE3A, Homo sapiens, UniProt Q14432)

CCN(CC)CCCC[C@H](NC(=O)[C@H](CC(C)C)NC(=O)[C@H](C)NC(=O)[C@H](Cc1ccccc1)NC(=O)c1ccc(C(C)(C)C)cc1)C(=O)N[C@@H](CO)C(=O)OC
inhibition (Nociceptin receptor (OPRL1, Homo sapiens, UniProt P41146); ligand displacement; radioligand; 10 µM): 23%

CCOC(=O)c1ccc(OC(=O)CCCCCNC(=N)N)cc1
inhibition (Ataxin-3 (ATXN3, Homo sapiens, UniProt P54252); enzyme activity; inhibitor; 10 µM): 3%

Cn1cc(-c2cccc(N3CCc4c(sc5c4CC(C)(C)C5)C3=O)c2CO)cc(Nc2ccncn2)c1=O
inhibition (Leucine-rich repeat serine/threonine-protein kinase 2 (LRRK2, Homo sapiens, UniProt Q5S007, G2019S); enzyme activity; inhibitor; 1 µM): -15%

COCc1c(-c2cc3cc(C)cc(OC)c3s2)c2c(N)ncnn2c1CN1CCNC(=O)C1
inhibition (Alpha-2C adrenergic receptor (ADRA2C, Homo sapiens, UniProt P18825); ligand displacement; radioligand; 10 µM): 31%

O=C(Nc1cccnn1)N1CCN([C@@H]2CCOc3cc(C(F)(F)F)ccc32)CC1
inhibition (PDE3A; cell-free assay; 20 µM): 4%

Clc1ccc2c(C3CCN(CCc4c[nH]c5ccccc45)CC3)c[nH]c2c1
inhibition (PDE3A; enzyme activity; inhibitor; 10 µM): -1%

C#Cc1n[nH]c2c(-c3cn([C@@H](C)c4ccccn4)c(=O)[nH]c3=O)cc(F)cc12
inhibition (Mitogen-activated protein kinase 14 (MAPK14, Homo sapiens, UniProt Q16539); enzyme activity; inhibitor; 0.1 µM): 4%

Cn1cc(-c2cc(F)cc(N3CCn4c(cc5c4CCCC5)C3=O)c2CO)cc(Nc2ccc(N3CCN(C4COC4)CC3)cn2)c1=O
inhibition (Serine/threonine-protein kinase TAO2 (TAOK2, Homo sapiens, UniProt Q9UL54); enzyme activity; inhibitor; 0.1 µM): 7%

C#Cc1n[nH]c2c(-c3cn([C@@H](C)c4ccccc4)c(=O)[nH]c3=O)cc(F)cc12
inhibition (Leucine-rich repeat serine/threonine-protein kinase 2 (LRRK2, Homo sapiens, UniProt Q5S007); enzyme activity; inhibitor; 0.1 µM): 3.8%

c1ccc(C(NCCNC(c2ccccc2)c2ccccc2)c2ccccc2)cc1
inhibition (PDE3A; cell-free assay; inhibitor; 10 µM): 0%

COc1cc(Nc2ncc(F)c(Nc3ccc4c(n3)NC(=O)C(C)(C)O4)n2)cc(OC)c1OC
inhibition (Eukaryotic translation initiation factor 2-alpha kinase 1 (EIF2AK1, Homo sapiens, UniProt Q9BQI3); binding; competition with immobilised ligand; 10 µM): 38%
